Reference: ChEMBL document CHEMBL2086386, “Potent and orally efficacious benzothiazole amides as TRPV1 antagonists” (Bioorg Med Chem Lett, 2012)
pIC50: −log10 of the molar value. In brackets after ≈: the same amount, converted by molar mass. Activity calls are given as the source filed them.

Legend:
[1] = target: Transient receptor potential cation channel subfamily V member 1 (Homo sapiens, UniProt Q8NER1); assay: Antagonist activity at human recombinant TRPV1 receptor assessed as inhibition of capsaicin-induced calcium uptake by FLIPR assay; assay type: functional
Outline: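 Whole-cell fluorescence imaging assay (FLIPR II) of the rise in intracellular Ca2+ on capsaicin addition. Inhibition by the test compound is quantified.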

[2] = Aqueous solubility of the compound in sodium phosphate buffer at pH 7.4; assay type: physicochemical
Outline: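 Solubility measured in 0.1 M sodium phosphate buffer.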

[3] = Intrinsic clearance in human liver microsomes assessed per mg of protein; assay type: ADME, Microsome; details: read-out: CLH
[4] = Clearance in rat hepatocytes assessed as per 10^6 cells; assay type: ADME, cell-based, Hepatocyte; details: read-out: CLH
[5] = Half life in iv dosed Sprague-Dawley rat; assay type: ADME, organism-based; details: in vivo
[6] = target: Transient receptor potential cation channel subfamily V member 1 (Rattus norvegicus) (UniProt O35433); assay: Binding affinity to rat TRPV1 at 1 uM
[7] = Oral bioavailability in Sprague-Dawley rat; assay type: ADME, organism-based; details: in vivo
Rattus norvegicus [8] = assay: Analgesic activity against capsaicin-induced thermal hyperalgesia in Sprague-Dawley rat assessed as paw withdrawal latency at 90 umol/kg, po after 30 mins; assay type: functional
Outline: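 Male Sprague-Dawley rats (125-200 g), groups of 7, acclimatized at least 3 days and tested in the light phase. Capsaicin 10 μg/5 μL is injected intradermally into the plantar left hind paw of restrained rats. Heat hyperalgesia is read 30 min later as radiant-heat paw withdrawal latency on a 30 °C glass surface: two trials about 5 min apart, averaged, 20 s cut-off. Naïve rats serve as controls. Single oral dose.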

Rattus norvegicus [9] = assay: Analgesic activity against carrageenan-induced thermal hyperalgesia in Sprague-Dawley rat assessed as paw withdrawal latency at 100 umol/kg, po after 30 mins after 3 hrs; assay type: functional
Outline: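 Male Sprague-Dawley rats (125-200 g), groups of 7. Under isoflurane, 100 µl of 1% carrageenan is injected subcutaneously into the plantar left hind paw, and testing is done 3 h later. After 30 min acclimation on a 30 °C glass surface, radiant heat is focused on the affected paw. Withdrawal latency is the mean of two trials about 5 min apart, with a 20 s cut-off. Naïve rats serve as controls. Single oral dose.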

Rattus norvegicus [10] = assay: Toxicity in Sprague-Dawley rat assessed as effect on body temperature at 100 umol/kg, po; assay type: organism-based; details: in vivo

Transient receptor potential cation channel subfamily V member 1, sequence (Q8NER1 whole entry): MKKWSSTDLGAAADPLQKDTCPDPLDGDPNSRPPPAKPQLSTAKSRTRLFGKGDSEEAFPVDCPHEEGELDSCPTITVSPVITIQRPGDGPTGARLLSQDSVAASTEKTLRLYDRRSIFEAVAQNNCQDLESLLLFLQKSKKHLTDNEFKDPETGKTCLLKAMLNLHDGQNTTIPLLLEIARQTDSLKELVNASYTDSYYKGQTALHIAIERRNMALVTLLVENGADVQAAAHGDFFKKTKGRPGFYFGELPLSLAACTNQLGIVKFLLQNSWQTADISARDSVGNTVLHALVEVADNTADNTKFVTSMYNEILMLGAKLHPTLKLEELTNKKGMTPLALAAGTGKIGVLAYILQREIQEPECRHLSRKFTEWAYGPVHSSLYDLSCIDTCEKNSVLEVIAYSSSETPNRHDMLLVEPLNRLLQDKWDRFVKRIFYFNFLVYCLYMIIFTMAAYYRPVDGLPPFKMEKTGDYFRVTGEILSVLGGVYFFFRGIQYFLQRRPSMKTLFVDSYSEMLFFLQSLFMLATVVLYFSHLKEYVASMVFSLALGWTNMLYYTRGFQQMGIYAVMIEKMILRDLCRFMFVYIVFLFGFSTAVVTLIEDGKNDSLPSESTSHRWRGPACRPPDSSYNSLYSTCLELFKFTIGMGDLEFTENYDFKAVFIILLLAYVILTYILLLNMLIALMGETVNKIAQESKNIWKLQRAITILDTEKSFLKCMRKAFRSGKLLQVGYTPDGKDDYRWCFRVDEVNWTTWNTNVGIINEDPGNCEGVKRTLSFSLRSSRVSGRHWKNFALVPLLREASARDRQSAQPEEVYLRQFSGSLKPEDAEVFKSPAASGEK
Transient receptor potential cation channel subfamily V member 1 (Rattus norvegicus), sequence (O35433 whole entry): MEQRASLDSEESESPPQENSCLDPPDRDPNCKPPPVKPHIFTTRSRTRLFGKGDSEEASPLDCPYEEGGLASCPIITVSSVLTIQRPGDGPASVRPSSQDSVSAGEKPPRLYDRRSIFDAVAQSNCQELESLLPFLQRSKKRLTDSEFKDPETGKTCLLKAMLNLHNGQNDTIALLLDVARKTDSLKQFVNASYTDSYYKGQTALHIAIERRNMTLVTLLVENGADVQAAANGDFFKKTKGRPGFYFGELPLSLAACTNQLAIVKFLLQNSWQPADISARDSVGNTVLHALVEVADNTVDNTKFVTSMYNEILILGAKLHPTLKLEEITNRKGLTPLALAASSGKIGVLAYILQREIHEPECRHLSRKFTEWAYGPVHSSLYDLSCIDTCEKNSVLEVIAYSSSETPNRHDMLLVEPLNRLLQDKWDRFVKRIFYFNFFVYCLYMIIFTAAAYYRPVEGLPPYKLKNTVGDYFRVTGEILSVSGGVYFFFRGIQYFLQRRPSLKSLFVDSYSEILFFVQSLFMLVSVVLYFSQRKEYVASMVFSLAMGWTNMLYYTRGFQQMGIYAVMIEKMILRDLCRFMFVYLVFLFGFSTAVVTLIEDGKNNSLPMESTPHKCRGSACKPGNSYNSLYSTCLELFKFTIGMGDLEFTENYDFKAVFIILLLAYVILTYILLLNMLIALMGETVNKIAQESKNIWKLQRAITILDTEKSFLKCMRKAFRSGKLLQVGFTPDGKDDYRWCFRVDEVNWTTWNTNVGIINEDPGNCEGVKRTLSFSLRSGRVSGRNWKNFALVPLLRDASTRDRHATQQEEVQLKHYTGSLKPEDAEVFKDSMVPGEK

Compound	pIC50 [1]	solubility [2]	also measured
O=C(Nc1ccc2sc(CO)nc2c1)C1CCC(C(F)(F)F)CC1 (stereo not drawn)	< 5.00	77 µM (≈ 27.6 µg/mL)	
CC(C)Oc1ccc(C(=O)Nc2ccc3sc(CO)nc3c2)cc1	7.48	38 µM (≈ 13 µg/mL)	microsomal CLint [3]: 12 µL/min/mg; hepatocyte CLint [4]: 57 µL/min/1e6 cells
CC(C)(C)c1ccc(C(=O)Nc2ccc3sc(CN)nc3c2)cc1	6.01		
CC(C)(C)Oc1ccc(C(=O)Nc2ccc3sc(CO)nc3c2)cc1	8.01	64 µM (≈ 22.8 µg/mL)	microsomal CLint [3]: 19 µL/min/mg
Cc1cc(Br)ccc1C(=O)Nc1ccc2sc(CO)nc2c1	7.28	10 µM (≈ 3.77 µg/mL)	half-life [5]: 2.4 h; hepatocyte CLint [4]: 24 µL/min/1e6 cells; Activity [6]: Active; bioavailability [7]: 53%; Activity (Rattus norvegicus [8]): 72%; Activity (Rattus norvegicus [9]): 35%; Activity (Rattus norvegicus [10]): Non-toxic
O=C(Nc1ccc2sc(CO)nc2c1)c1ccc(CN2CCOCC2)cc1	< 5.00	419 µM (≈ 161 µg/mL)	microsomal CLint [3]: 13 µL/min/mg
Cc1nc2cc(NC(=O)c3ccc(C(C)(C)C)cc3)ccc2s1	7.57	2.2 µM (≈ 0.714 µg/mL)	
O=C(Nc1ccc2sc(CO)nc2c1)c1ccc(C(F)(F)F)cc1	7.92		
O=C(Nc1ccc2sc(CO)nc2c1)c1ccc(Cl)cc1	7.17	3 µM (≈ 0.956 µg/mL)	microsomal CLint [3]: 14 µL/min/mg; hepatocyte CLint [4]: 66 µL/min/1e6 cells
O=C(Nc1ccc2sc(CO)nc2c1)c1ccc(N2CCCCC2)nc1		4 µM (≈ 1.47 µg/mL)	
CC(C)(C)c1ccc(C(=O)Nc2ccc3sc(CNS(C)(=O)=O)nc3c2)cc1	6.15		
Cc1cc(Cl)ccc1C(=O)Nc1ccc2sc(CO)nc2c1	7.07	7 µM (≈ 2.33 µg/mL)	hepatocyte CLint [4]: 17 µL/min/1e6 cells
CC(C)(C)c1ccc(C(=O)Nc2ccc3sc(CO)nc3c2)cc1	8.43	6 µM (≈ 2.04 µg/mL)	microsomal CLint [3]: 57 µL/min/mg
Cn1nc(C(F)(F)F)cc1C(=O)Nc1ccc2sc(CO)nc2c1	6.80	14 µM (≈ 4.99 µg/mL)	microsomal CLint [3]: 9 µL/min/mg
CCN(CC)Cc1ccc(C(=O)Nc2ccc3sc(CO)nc3c2)cc1	< 5.00	5160 µM (≈ 1910 µg/mL)	
Cc1ccc(CCNC(=O)c2ccc3sc(CO)nc3c2)cc1	5.79		

Compound	pIC50 [1]	solubility [2]	also measured
O=C(Nc1ccc2sc(CO)nc2c1)c1ccc(OCC(F)(F)F)nc1	7.39	9 µM (≈ 3.45 µg/mL)	
CC(=O)NCc1nc2cc(NC(=O)c3ccc(C(C)(C)C)cc3)ccc2s1	5.62		
Cc1ccc(-c2cc(C(F)(F)F)nn2-c2ccc(S(N)(=O)=O)cc2)cc1 [CELECOXIB]			Activity (Rattus norvegicus [9]): 35%
O=C(Nc1ccc2sc(CO)nc2c1)c1ccc(Br)cc1	7.58	5 µM (≈ 1.82 µg/mL)	hepatocyte CLint [4]: 54 µL/min/1e6 cells
CC(C)(C)c1ccc(NC(=O)c2ccc3sc(CO)nc3c2)cc1	< 5.00		
CC(C)(C)c1ccc(CNc2ccc3sc(CO)nc3c2)cc1	6.08		
C#Cc1ccc(C(=O)Nc2ccc3sc(CO)nc3c2)cc1	6.76	25 µM (≈ 7.71 µg/mL)	
CC(C)(C)OCc1ccc(C(=O)Nc2ccc3sc(CO)nc3c2)cc1	7.28	11 µM (≈ 4.08 µg/mL)	
O=C(Nc1ccc2sc(CO)nc2c1)c1ccc(C(F)(F)F)nc1		61 µM (≈ 21.6 µg/mL)	microsomal CLint [3]: 13 µL/min/mg
O=S(=O)(Nc1ccc2sc(CO)nc2c1)c1ccc(Br)cc1	< 5.00		
O=S(=O)(Nc1ccc(C(F)(F)F)cc1)c1ccc2sc(CO)nc2c1	5.25		
Cc1cc(OC(C)C)ccc1C(=O)Nc1ccc2sc(CO)nc2c1		9 µM (≈ 3.21 µg/mL)	hepatocyte CLint [4]: 12 µL/min/1e6 cells
CC(O)c1nc2cc(NC(=O)c3ccc(C(C)(C)C)cc3)ccc2s1 (racemic)	6.65		
CC(C)(C)Oc1cccc(C(=O)Nc2ccc3sc(CO)nc3c2)c1	5.97	181 µM (≈ 64.5 µg/mL)	
CCOCc1ccc(C(=O)Nc2ccc3sc(CO)nc3c2)cc1	6.31	37 µM (≈ 12.7 µg/mL)	microsomal CLint [3]: 24 µL/min/mg
